Measurements: article PMC4291750 (Journal of the American Chemical Society, 2014)

Columns and labels:
[1] = test system: IFN-γ-primed U937 cells with PSMA-coated beads; assay: ROS production; format: cell-based
Procedure, shortened: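 U937 cells primed 72 h with IFN-γ (final 2 ng/mL, daily medium change). 3×10^5 cells/mL in phenol-free RPMI/10% low-IgG FBS mixed with test compound, with or without 10^5 PSMA-coated beads/mL. 2.5 mM lucigenin solution added (stock). Plate spun 200 rcf 2 min. Chemiluminescence read every 2 min for 60–90 min; peak luminescence taken. Mean of ≥duplicates ±SD.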

[2] = test system: PSMA-coated beads phagocytosed by IFN-γ-primed U937 cells; assay: Bead phagocytosis assay; format: cell-based
Procedure, shortened: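 Effectors were U937 cells primed 72 h with IFN-γ (final 2 ng/mL, medium changed daily) and stained with DiD (final 1.9 μM, 30 min, 37 °C). Targets were 6 μm fluorescent streptavidin beads loaded with avi-tagged PSMA. 4×10^4 beads and 10^5 effectors (E:T 2.5:1) in phenol-free RPMI/10% low-IgG FBS, ±test compound ±competitor (PSMA ligand or anti-FcγRI antibody). Spun 200 rcf 2 min, 37 °C 1 h, stopped on ice, flow cytometry. % targets phagocytosed minus no-compound background; mean of ≥duplicates ±SD.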

[3] = test system: PSMA-expressing RM1.PGLS cells phagocytosed by IFN-γ-primed U937 cells; assay: Cell phagocytosis assay; format: cell-based, murine
Procedure, shortened: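 RM1.PGLS targets were stained adherent with DiO (final 1.9 μM), detached with 0.5 mM EDTA/EGTA and checked by trypan blue. 1.25×10^4 targets and 10^5 IFN-γ-primed, DiD-stained U937 (E:T 8:1; range 2:1–20:1 also tested) in Assay Media, ±test compound ±inhibitors. Spun 200 rcf 2 min, 1 h at 37 °C, then flow cytometry. % targets phagocytosed minus background. Imaging-cytometry counterpart: formaldehyde-fixed, CD14/CD11b-APC plus Hoechst, events scored as cup or engulfment. Dunnett ANOVA versus no compound.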

[4] = test system: isogenic PSMA-negative RM1 tumor line; assay: Cell phagocytosis assay, PSMA-negative control; format: cell-based, murine; conditions: U937 effector cells
RM1-hPSMA cells = assay: Compound cytotoxicity assay; format: cell-based, murine; conditions: cell index over 24 hours, vs 1% DMSO
Procedure, shortened: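 12 500 RM1-hPSMA cells per well were plated 36 h beforehand in DMEM (4.5 g/L glucose, 10% FBS, pen/strep, 2 mM glutamine, 1 mM pyruvate). Impedance cell index was recorded at 37 °C, 5% CO2, with cell-free medium as background. At time 0 medium was replaced with test compound at various concentrations, 1% DMSO vehicle or 3% Triton. Readings every 2 min for 3 h, then every 10 min for 21 h.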

Structure (SMILES): CC(=O)N[C@H](C(=O)N[C@@H](CC(N)=O)C(=O)N[C@@H](CO)C(=O)N[C@H]1CSSC[C@@H](C(=O)NCC(=O)N[C@@H](CC(=O)O)C(=O)N[C@@H](CC(=O)O)C(=O)N[C@@H](CCCCNC(=O)CCCC(=O)NCCOCCOCCOCC(=O)NCCCC[C@H](NC(=O)COCCOCCOCCNC(=O)CCCC(=O)NCCCC[C@H](NC(=O)[C@H](CC(=O)O)NC(=O)[C@H](CC(=O)O)NC(=O)CNC(=O)[C@@H]2CSSC[C@H](NC(=O)[C@H](CO)NC(=O)[C@H](CC(N)=O)NC(=O)[C@@H](NC(C)=O)C(C)C)C(=O)N[C@@H](CC(C)C)C(=O)N[C@@H](CC(C)C)C(=O)N[C@@H](CC(C)C)C(=O)N3CCC[C@H]3C(=O)N[C@@H](CC(N)=O)C(=O)N[C@@H](CC(C)C)C(=O)N[C@@H](CC(C)C)C(=O)NCC(=O)N2)C(=O)N[C@@H](CCCCNC(=O)CCCC[C@@H]2SC[C@@H]3NC(=O)N[C@@H]32)C(N)=O)C(=O)NCc2cn(-c3cc(C(=O)NCCCCCC(=O)NCCCCCC(=O)NCCCCCC(=O)NCCCCCC(=O)NCCCCCC(=O)NCCCCCC(=O)NCc4cn(CCCC[C@H](NC(=O)N[C@@H](CCC(=O)O)C(=O)O)C(=O)O)nn4)cc(C(=O)NCCCCCC(=O)NCCCCCC(=O)NCCCCCC(=O)NCCCCCC(=O)NCCCCCC(=O)NCCCCCC(=O)NCc4cn(CCCC[C@H](NC(=O)N[C@@H](CCC(=O)O)C(=O)O)C(=O)O)nn4)c3)nn2)C(=O)N[C@@H](CCCCNC(=O)CCCC[C@@H]2SC[C@@H]3NC(=O)N[C@@H]32)C(N)=O)NC(=O)CNC(=O)[C@H](CC(C)C)NC(=O)[C@H](CC(C)C)NC(=O)[C@H](CC(N)=O)NC(=O)[C@@H]2CCCN2C(=O)[C@H](CC(C)C)NC(=O)[C@H](CC(C)C)NC(=O)[C@H](CC(C)C)NC1=O)C(C)C [SyAM-P3]
- ROS production in the absence of target beads ([1]; no PSMA-labeled beads): required the presence of PSMA-labeled beads
- superoxide burst response ([1]; with PSMA-coated beads, lucigenin chemiluminescence): both more potent and more efficacious than earlier-generation molecules
- phagocytosis of PSMA-coated beads, comparison between SyAMs ([2]; primed U937 effector cells): both more potent and more efficacious than earlier-generation molecules
- phagocytosis of PSMA-expressing RM1.PGLS cells ([3]; U937 effector cells): significant levels of target cell phagocytosis
- phagocytosis of PSMA-negative RM1 cells [4]: only minimal levels of phagocytosis
- cytotoxicity in the absence of effector cells (RM1-hPSMA cells): non-cytotoxic

Structure (SMILES): O=C(O)CCC(CP(=O)(O)O)C(=O)O (stereo not drawn) [2-PMPA]
- effect of competitor on SyAM-P3-induced bead phagocytosis ([2]; 50 nM SyAM-P3): suppressed in a concentration-dependent manner
- effect of competitor on SyAM-P1-induced bead phagocytosis ([2]; SyAM-P1-induced effector responses): abrogated
- effect of competitor on SyAM-P3-induced cell phagocytosis ([3]; RM1.PGLS targets): suppressed
